ChEMBL document CHEMBL1781874, “Cytotoxic triterpenoids from the stems of Microtropis japonica” (J Nat Prod, 2009)
≈ marks a conversion by molar mass, not a printed value. Calls of active or inactive are those of the source. The calls are words filed in the database; no cut-off is given here.

What was measured:
[1] = target: Histone deacetylase 3 (Homo sapiens) (UniProt O15379); test: Inhibition of HDAC3 in human HL60 cells at 5 to 20 ug/ml after 24 hrs by Western blotting analysis; assay type: cell-based; settings: HL-60
Sequence of Histone deacetylase 3 (Homo sapiens) (O15379 whole entry): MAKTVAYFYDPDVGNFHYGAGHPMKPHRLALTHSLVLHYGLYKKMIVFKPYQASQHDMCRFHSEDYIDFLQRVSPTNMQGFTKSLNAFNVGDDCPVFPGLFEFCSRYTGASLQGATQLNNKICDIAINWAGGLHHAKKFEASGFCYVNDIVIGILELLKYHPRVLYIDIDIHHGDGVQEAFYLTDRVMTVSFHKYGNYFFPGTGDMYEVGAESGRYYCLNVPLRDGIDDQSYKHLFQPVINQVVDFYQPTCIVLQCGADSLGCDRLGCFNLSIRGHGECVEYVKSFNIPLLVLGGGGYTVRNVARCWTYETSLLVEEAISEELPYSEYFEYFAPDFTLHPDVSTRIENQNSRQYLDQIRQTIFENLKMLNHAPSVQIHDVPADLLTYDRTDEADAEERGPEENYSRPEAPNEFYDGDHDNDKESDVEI
How it was run: (§1)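 Cells lysed for 30 min in RIPA buffer (PBS, 1% NP-40, 0.5% deoxycholate, 0.1% SDS, 1 mM orthovanadate, 100 μg/mL PMSF, 30 μg/mL aprotinin), then spun at 20000g for 30 min. Supernatant protein quantified by Bio-Rad assay. Equal protein run on 7.5, 10 or 12% SDS-PAGE, transferred to PVDF, blocked 1 h in 5% nonfat milk in TBST.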

[2] = target: Histone deacetylase 1 (Homo sapiens) (UniProt Q13547); test: Inhibition of HDAC1 in human HL60 cells at 5 to 20 ug/ml after 24 hrs by Western blotting analysis; assay type: cell-based; settings: HL-60; how it was run: as §1
Sequence of Histone deacetylase 1 (Homo sapiens) (Q13547 whole entry): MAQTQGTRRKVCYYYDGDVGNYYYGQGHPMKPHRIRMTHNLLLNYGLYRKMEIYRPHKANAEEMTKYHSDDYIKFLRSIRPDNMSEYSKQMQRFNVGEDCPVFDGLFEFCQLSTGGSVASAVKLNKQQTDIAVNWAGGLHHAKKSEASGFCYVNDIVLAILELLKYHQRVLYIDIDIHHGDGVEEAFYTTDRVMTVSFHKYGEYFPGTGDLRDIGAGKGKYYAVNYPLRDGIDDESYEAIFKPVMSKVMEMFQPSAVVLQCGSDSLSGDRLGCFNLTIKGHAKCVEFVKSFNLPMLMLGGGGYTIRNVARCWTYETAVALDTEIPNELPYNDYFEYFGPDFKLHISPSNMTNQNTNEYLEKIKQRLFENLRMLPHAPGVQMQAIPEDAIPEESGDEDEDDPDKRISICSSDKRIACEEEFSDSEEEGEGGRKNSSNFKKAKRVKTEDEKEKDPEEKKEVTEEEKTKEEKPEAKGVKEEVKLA

[3] = test system: HL-60; test: Induction of apoptosis in human HL60 cells assessed as PARP cleavage by Western blotting analysis; assay type: functional, cell-based; how it was run: as §1
[4] = test system: HL-60; test: Induction of apoptosis in human HL60 cells assessed as increase in Bax expression by Western blotting analysis; assay type: functional, cell-based; how it was run: as §1
[5] = test system: Ca9-22; test: Cytotoxicity against human Ca9-22 cells after 24 hrs by MTT assay; assay type: functional, cell-based; settings: Ca9-22, 24 h
How it was run: (§2)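 MTT viability read-out on human cancer cell lines (Ca9-22 gingival, HL60 leukemia, HepG2 hepatoma), run to a previously published protocol.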

[6] = test system: HL-60; test: Cytotoxicity against human HL60 cells after 24 hrs by MTT assay; assay type: functional, cell-based; settings: HL-60, 24 h; how it was run: as §2
[7] = target: T1, Protein deacetylase HDAC6 (Homo sapiens) (UniProt Q9UBN7); test: Inhibition of HDAC6 in human HL60 cells at 5 to 20 ug/ml after 24 hrs by Western blotting analysis; assay type: cell-based; settings: HL-60; how it was run: as §1
T1 sequence (whole entry): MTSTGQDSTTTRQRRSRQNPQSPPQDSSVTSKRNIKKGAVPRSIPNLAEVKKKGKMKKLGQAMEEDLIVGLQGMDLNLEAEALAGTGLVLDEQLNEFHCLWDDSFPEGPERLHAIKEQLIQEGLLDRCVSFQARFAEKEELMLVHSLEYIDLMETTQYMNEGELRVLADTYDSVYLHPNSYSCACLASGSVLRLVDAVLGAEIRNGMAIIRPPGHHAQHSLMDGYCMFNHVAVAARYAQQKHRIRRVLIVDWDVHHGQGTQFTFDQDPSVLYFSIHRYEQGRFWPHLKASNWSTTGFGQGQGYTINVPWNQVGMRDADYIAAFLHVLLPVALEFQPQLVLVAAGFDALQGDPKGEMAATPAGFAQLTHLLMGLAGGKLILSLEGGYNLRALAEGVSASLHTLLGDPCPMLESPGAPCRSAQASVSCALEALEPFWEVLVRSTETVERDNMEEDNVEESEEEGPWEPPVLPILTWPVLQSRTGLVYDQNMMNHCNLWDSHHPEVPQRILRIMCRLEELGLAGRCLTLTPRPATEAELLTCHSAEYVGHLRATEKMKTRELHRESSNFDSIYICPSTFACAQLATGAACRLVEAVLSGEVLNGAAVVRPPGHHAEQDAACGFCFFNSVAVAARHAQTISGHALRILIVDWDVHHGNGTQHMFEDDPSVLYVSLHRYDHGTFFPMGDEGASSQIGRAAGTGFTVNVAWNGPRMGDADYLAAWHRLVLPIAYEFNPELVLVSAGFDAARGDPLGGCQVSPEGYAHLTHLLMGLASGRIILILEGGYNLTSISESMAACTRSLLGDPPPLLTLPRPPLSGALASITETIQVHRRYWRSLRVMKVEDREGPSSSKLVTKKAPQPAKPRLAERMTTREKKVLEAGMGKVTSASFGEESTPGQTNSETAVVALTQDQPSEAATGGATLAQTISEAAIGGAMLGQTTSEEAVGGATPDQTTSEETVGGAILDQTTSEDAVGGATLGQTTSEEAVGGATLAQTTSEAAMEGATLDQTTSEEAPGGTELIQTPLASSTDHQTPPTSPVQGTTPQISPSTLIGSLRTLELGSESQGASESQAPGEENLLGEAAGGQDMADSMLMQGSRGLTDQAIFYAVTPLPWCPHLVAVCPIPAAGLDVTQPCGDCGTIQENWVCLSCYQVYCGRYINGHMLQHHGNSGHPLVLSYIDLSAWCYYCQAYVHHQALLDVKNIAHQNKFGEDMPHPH

[8] = target: Histone deacetylase 4 (Homo sapiens) (UniProt P56524); test: Inhibition of HDAC4 in human HL60 cells at 5 to 20 ug/ml after 24 hrs by Western blotting analysis; assay type: cell-based; settings: HL-60; how it was run: as §1
Sequence of Histone deacetylase 4 (Homo sapiens) (P56524 whole entry): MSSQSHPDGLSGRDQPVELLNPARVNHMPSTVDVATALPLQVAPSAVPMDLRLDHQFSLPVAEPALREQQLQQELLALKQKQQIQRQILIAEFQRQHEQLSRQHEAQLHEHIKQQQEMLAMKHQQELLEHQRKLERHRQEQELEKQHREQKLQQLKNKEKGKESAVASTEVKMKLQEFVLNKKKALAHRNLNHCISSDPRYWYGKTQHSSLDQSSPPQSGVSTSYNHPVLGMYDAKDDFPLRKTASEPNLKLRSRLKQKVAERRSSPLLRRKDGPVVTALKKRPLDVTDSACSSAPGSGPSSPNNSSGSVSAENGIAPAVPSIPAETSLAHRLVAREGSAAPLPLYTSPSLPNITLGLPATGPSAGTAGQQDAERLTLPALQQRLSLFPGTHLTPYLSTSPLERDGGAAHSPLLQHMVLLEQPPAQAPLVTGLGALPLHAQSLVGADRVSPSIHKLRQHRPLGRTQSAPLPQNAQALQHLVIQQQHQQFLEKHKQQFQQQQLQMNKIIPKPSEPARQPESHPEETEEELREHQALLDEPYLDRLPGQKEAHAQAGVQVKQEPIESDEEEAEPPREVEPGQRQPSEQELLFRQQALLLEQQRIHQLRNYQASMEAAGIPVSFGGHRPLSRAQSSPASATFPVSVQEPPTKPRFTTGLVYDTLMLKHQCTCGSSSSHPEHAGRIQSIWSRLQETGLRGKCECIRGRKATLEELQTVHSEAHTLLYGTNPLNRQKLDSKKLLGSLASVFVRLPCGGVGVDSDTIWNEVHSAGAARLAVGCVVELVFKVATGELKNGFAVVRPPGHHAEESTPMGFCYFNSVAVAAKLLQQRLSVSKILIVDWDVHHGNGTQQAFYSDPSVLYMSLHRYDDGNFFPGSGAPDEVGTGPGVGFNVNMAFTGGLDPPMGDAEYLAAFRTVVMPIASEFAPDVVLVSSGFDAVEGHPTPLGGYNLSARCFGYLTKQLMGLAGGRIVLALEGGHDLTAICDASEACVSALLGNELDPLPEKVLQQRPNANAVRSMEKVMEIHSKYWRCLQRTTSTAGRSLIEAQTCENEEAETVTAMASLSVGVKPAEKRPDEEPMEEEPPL

[9] = target: Histone deacetylase 5 (Homo sapiens) (UniProt Q9UQL6); test: Inhibition of HDAC5 in human HL60 cells at 5 to 20 ug/ml after 24 hrs by Western blotting analysis; assay type: cell-based; settings: HL-60; how it was run: as §1
Sequence of Histone deacetylase 5 (Homo sapiens) (Q9UQL6 whole entry): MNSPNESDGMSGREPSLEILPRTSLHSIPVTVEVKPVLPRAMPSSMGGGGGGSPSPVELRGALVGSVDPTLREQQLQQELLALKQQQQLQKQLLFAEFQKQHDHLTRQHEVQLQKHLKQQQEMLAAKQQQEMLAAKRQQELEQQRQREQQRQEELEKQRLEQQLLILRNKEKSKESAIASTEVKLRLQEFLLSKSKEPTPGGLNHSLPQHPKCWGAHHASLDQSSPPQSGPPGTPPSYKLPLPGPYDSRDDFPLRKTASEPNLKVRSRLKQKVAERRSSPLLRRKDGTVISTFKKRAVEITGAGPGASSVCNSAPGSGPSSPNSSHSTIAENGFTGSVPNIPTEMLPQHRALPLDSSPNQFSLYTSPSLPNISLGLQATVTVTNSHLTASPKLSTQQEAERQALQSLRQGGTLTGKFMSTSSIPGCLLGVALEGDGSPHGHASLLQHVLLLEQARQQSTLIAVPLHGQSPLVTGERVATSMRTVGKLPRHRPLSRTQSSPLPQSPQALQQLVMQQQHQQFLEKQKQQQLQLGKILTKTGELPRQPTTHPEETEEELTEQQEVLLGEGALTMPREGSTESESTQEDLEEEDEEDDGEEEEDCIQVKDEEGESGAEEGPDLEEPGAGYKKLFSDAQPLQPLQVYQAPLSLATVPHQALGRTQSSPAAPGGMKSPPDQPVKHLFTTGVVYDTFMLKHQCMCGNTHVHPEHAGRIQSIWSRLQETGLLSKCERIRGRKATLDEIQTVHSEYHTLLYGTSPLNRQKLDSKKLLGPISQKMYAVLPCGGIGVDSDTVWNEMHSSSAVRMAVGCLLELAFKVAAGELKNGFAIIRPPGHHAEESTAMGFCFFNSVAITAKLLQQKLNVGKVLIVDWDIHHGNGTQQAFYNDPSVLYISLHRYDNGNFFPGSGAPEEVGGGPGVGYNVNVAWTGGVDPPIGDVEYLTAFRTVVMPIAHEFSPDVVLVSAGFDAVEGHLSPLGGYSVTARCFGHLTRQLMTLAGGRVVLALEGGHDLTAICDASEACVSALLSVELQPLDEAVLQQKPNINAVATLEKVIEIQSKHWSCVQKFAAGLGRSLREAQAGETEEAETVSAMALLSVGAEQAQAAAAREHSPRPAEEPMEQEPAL

[10] = test system: HL-60; test: Effect on Bcl2 expression in human HL60 cells by Western blotting analysis; assay type: functional, cell-based; how it was run: as §1
[11] = target: Histone deacetylase (Homo sapiens) (UniProt Q13547+O15379+Q9UBN7+Q92769+Q9UQL6+Q8WUI4+Q9BY41+Q96DB2+P56524+Q9UKV0+Q969S8); settings: HL-60, at 20 µg/mL
[12] = test system: HepG2; test: Cytotoxicity against human HepG2 cells after 24 hrs by MTT assay; assay type: functional, cell-based; settings: HepG2, 24 h; how it was run: as §2

C[C@H]1[C@H](C)CC[C@]2(C(=O)O)CC[C@]3(C)C(=CC[C@@H]4[C@@]5(C)CC[C@H](O)C(C)(C)[C@@H]5CC[C@]43C)[C@H]12 [URSOLIC ACID]
inhibition [1]: Active | inhibition [2]: Active | Activity [3]: Active | Activity [4]: Active | IC50 [5]: 5.9 µg/mL (≈ 12.9 µM) | IC50 [6]: 8.7 µg/mL (≈ 19 µM) | inhibition [7]: Active | inhibition [8]: Active | inhibition [9]: Active | Activity [10]: inactive | inhibition [11]: Active

CO[C@@H]1C(O)=C2[C@@H]3[C@@H](C)[C@H](C)CC[C@]3(C)CC[C@@]2(C)[C@]2(C)CC[C@@H]3[C@](C)(CCC(=O)[C@@]3(C)CO)[C@@H]12
IC50 [6]: 5.1 µg/mL (≈ 10.5 µM) | IC50 [12]: 7.7 µg/mL (≈ 15.8 µM)
